TRPC4 inh – inhibitors of mouse TRPC4 channel, primary screen, Fluo4 calcium, HEK293 TRPC4beta/mu-opioid cells. Short transient receptor potential channel 4 (Mus musculus), Q9QUQ5. DAMGO-evoked Fluo4 calcium flux; active compounds read low. actives 0.39% (n = 300,000). B-score at 10 µM. AID 2247, 2010;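 active = B-score over 3 SD under the library average, no early fluorescence shift, positive overall ratio signal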
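Test system – stable TRPC4beta/mu-opioid receptor HEK293 cells · Probe or stimulus – DAMGO, a submaximal dose followed by a maximal one · Dosing – one concentration per compound · Signal – Fluo4 calcium fluorescence by kinetic imaging, 5 s 1 Hz baseline · Evaluation – per-well B score of integrated baseline-normalized Fluo4 ratio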
TRPC4 agonist – activators of mouse TRPC4 channel, primary screen, Fluo4 calcium, HEK293 TRPC4beta/mu-opioid cells; Short transient receptor potential channel 4 (Mus musculus), Q9QUQ5; Fluo4 calcium fluorescence; active compounds read high; B-score at 10 µM; actives 0.49% (n = 310,000);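 active = B-score above 5 SD of library B-scores, and initial fluorescence ratio not above library mean plus 5 SD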;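 also: positive B-score marks a calcium rise read as TRPC4 activation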
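Test system: HEK293 cells stably co-expressing mouse TRPC4beta and mu-opioid receptor | Schedule: Fluo4 dye loading 45 min at room temperature, 110 s recording | Measured by: Kinetic Fluo4 calcium fluorescence, 5 s baseline at 1 Hz | Evaluation: B score of integrated ratio | Controls: Buffer (low) and maximal DAMGO (high)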
TRPC6 act – mouse TRPC6 channel activators, primary screen, cell-based, HEK293, membrane potential dye; Short transient receptor potential channel 6 (Mus musculus), Q61143; HEK293-TRPC6 membrane potential dye fluorescence; active compounds read high; B-score at 10 µM; actives 0.13% (n = 310,000); AID 2550, 2010;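 active = B-score of the integrated fluorescence ratio above library mean plus 3 SD, and starting fluorescence ratio within library mean plus 5 SD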;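 also: higher score means more depolarization so channel activation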
Target sequence (Q61143 whole entry, looked up): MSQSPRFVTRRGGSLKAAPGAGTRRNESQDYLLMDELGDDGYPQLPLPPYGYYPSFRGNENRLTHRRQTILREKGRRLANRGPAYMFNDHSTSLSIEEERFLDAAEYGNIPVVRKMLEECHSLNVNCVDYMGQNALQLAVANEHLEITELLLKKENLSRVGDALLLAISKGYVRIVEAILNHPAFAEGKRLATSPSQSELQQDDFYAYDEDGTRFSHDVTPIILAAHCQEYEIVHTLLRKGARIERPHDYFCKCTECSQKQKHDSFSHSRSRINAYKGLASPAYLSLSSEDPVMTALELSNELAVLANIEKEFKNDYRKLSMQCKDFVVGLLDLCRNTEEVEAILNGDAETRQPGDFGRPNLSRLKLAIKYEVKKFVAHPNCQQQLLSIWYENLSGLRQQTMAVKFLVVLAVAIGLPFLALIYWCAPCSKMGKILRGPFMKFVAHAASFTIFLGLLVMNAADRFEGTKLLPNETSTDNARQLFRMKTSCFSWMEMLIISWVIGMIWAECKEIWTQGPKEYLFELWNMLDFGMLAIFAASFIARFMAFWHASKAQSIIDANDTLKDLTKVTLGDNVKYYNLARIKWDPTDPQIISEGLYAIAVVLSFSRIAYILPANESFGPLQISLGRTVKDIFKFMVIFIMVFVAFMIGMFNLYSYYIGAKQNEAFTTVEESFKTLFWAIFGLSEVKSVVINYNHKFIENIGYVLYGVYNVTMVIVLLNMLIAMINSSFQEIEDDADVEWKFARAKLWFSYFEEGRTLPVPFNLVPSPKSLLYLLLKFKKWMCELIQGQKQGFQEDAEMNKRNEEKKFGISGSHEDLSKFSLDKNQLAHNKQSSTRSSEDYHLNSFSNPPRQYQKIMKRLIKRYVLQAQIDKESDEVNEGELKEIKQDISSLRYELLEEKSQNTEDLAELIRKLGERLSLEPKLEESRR
TRPC4 potent – positive allosteric modulators of TRPC4, primary screen, cell-based, mouse TRPC4beta, HEK293 mu-opioid, Fluo-4 calcium | Short transient receptor potential channel 4 (Mus musculus), Q9QUQ5 | DAMGO EC20, Fluo-4 Ca2+ flux; active compounds read high | B-score at 10 µM | actives 0.42% (n = 310,000);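 active = B-score of calcium response area above 5 SD of library B-scores, with initial fluorescence ratio within 5 SD of library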;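 also: B-score of integrated fluorescence ratio over time as area under calcium response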
TRPC6 inhibitor – mouse TRPC6 channel inhibitors, primary screen, cell-based, HEK293, membrane potential dye; actives 1.1% (n = 310,000); ACh-evoked depolarization; active compounds read low; B-score at 10 µM;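 active = B-score under library mean minus 3 SD, initial fluorescence not abnormally high, positive integrated signal ratio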;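 also: B-score derived from integrated fluorescence ratio over the kinetic read; more negative B-score means stronger inhibition of depolarization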
TRPC4 spec 2 – mouse TRPC4 off-target activity of TRPC6 inhibitors, second screen; shares compounds with TRPC6 inhibitor; HEK293 TRPC4/MOR, membrane potential dye fluorescence; channel activated by saturating DAMGO dose; inhibition, % at 10 µM; actives 42% (n = 920);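 active = compounds whose fluorescence signal differed from control wells by over 3 SD, either direction, in both duplicate plates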
TRPC4 spec – mouse TRPC4 modulation by TRPC6 hits, confirmation, selectivity assay for TRPC6 inhibitor project, cell-based, HEK293 TRPC4/mu-opioid, membrane potential dye; shares compounds with TRPC6 inhibitor; membrane potential fluorescence; activity change, negative = inhibition, % at 10 µM; actives 61% (n = 920);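 active = rise or fall in signal beyond 3 SD of buffer-only wells in both replicate plates, either sign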;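 also: integrated kinetic ratio of fluorescence range over baseline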
HEK293 MPD ctr 2-1 – nonspecific membrane potential effects, parental HEK293, confirmation, counter-screen for TRPC6 inhibitor project, cell-based, second counter screen | shares compounds with TRPC6 inhibitor | parental HEK293 membrane potential dye fluorescence; maximal acetylcholine challenge after compound addition | actives 31% (n = 920) | AID 2779, 2010 | signal change vs control, % at 10 µM;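 active = membrane potential signal moving either way by over 3 SD of the maximum-effect control, in both duplicate plates, meaning non-specific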
HEK293 MPD ctr-1 – membrane potential modulation in parental HEK293, confirmation, counter-screen for TRPC6 inhibitor project, cell-based; shares compounds with TRPC6 inhibitor; parental HEK293 membrane potential dye fluorescence; membrane potential signal change, % at 10 µM; actives 60% (n = 920); AID 2780, 2010;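 active = membrane potential signal shifting up or down by more than 3 SD of buffer-only wells, on both duplicate plates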
HEK293 MPD ctr-2 – parental HEK293 membrane potential modulation, confirmation, counter-screen for TRPC6 modulator project, cell-based; shares compounds with TRPC6 inhibitor; membrane potential dye fluorescence; membrane potential signal change, % at 10 µM; actives 51% (n = 2,400);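 active = membrane potential signal moves up or down beyond 5 SD from buffer-only wells, on both duplicate plates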
HEK293 MPD ctr 2-2 – second counter-screen for TRPC6 modulators: effect in parental HEK293 cells. shares compounds with TRPC6 inhibitor. membrane potential dye fluorescence; after compound, maximal acetylcholine stimulation. inhibition, % at 10 µM. actives 14% (n = 2,400). AID 488926;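 active = membrane potential signal drops by more than 5 SD from the mean control signal, in both duplicate plates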;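 also: plate controls were acetylcholine ECmax control wells for no effect and buffer only wells for full effect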
TRPC4 ctr mod – TRPC4 modulation by TRPC6 hit compounds, confirmation, selectivity assay for TRPC6 modulator project, cell-based, HEK293 TRPC4/mu-opioid, membrane potential dye, mouse; percent change from control (negative = decrease, positive = increase), % at 10 µM; shares compounds with TRPC6 inhibitor; membrane potential fluorescence; actives 69% (n = 2,400);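 active = membrane potential signal moved up or down beyond 5 SD of buffer control wells, in both duplicate plates, actives on both sides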;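 also: plate controls were assay buffer wells for no effect and DAMGO maximal-effect wells for full effect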
TRPC4 ctr inh 2 – second selectivity test of TRPC6 modulators against mouse TRPC4 | shares compounds with TRPC6 inhibitor | HEK293 TRPC4/mu-opioid, membrane potential dye fluorescence; stimulated with maximal-effect DAMGO | inhibition, % at 10 µM | actives 55% (n = 2,400) | AID 488928;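 active = drop in membrane potential signal beyond 5 SD of the control wells in both duplicate plates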;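 also: TRPC4 counter screen for TRPC6 hits run under conditions tuned for TRPC6 not TRPC4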
TRPC6 block conf – mouse TRPC6 channel inhibitors, confirmation, HEK293 cells, membrane potential dye, duplicate | shares compounds with TRPC6 inhibitor | ACh-evoked depolarization | inhibition, % at 10 µM | actives 43% (n = 3,300) | AID 488960, 2010;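 active = fluorescence ratio falls more than 5 SD below the full-stimulation control mean, in both duplicate runs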;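 also: integrated fluorescence ratio of peak minus minimum over baseline after agonist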
TRPC6 act conf – mouse TRPC6 channel activators, confirmation, HEK293 cells, membrane potential dye, duplicate. shares compounds with TRPC6 inhibitor. HEK293-TRPC6 membrane potential dye fluorescence, FDSS. activation, % at 10 µM. actives 11% (n = 2,800). AID 488961, 2010;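 active = ratio signal rise beyond 5 SD above unstimulated control wells' mean, seen in both duplicate runs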;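 also: plate controls were buffer EC0 wells for no effect and acetylcholine ECmax response for full effect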
* marks the source's active call; other numbers are inactive results; i = inactive; · = no result shown; + = active, no number. A selection: hits, their analogues and other compounds. The true share with any hit is near 2.3%.

SMILES	TRPC4 inh	TRPC4 agonist	TRPC6 act	TRPC4 potent	TRPC6 inhibitor	TRPC4 spec 2	TRPC4 spec	HEK293 MPD ctr 2-1	HEK293 MPD ctr-1	HEK293 MPD ctr-2	HEK293 MPD ctr 2-2	TRPC4 ctr mod	TRPC4 ctr inh 2	TRPC6 block conf	TRPC6 act conf
COC(C#CCCN(C)C)(c1ccccc1)c1ccccc1	i	i	i	i	-6.5*	·	·	·	·	i	89%*	14%*	34%*	79%*	·
Cc1cccc(NC(=S)NC2CC3CCCC(C2)N3Cc2cccs2)c1 (stereo not given)	i	i	i	i	-7*	i	i	i	-0.4%*	·	·	·	·	i	i
CC(C)CCNC(=S)Nc1ccc2nc3n(c(=O)c2c1)CCCCC3	i	i	i	i	-5.2*	·	·	·	·	i	i	i	i	i	i
COCc1c(C(=O)OC)nnn1-c1ccc(C(F)(F)F)cc1[N+](=O)[O-]	i	i	i	i	i	·	·	·	·	·	·	·	·	·	·
Cc1nc(Nc2ccncc2)c2oc3ccccc3c2n1	i	i	i	i	-6.4*	·	·	·	·	106%*	113%*	11%*	i	56%*	i
CCCCN(C)CCCNC(=O)CN1C(=O)COc2ccc(S(=O)(=O)N3CCOCC3)cc21	i	i	i	i	-5.4*	·	·	·	·	i	i	i	i	i	i
CCOC(=O)c1cnc2c(Cl)c(Cl)ccc2c1NCCN1CCOCC1	i	i	i	i	i	·	·	·	·	·	·	·	·	·	·
CCN(CC)CCNc1nc(SC)nc2sc3c(c12)CCN(C)C3	i	i	i	i	i	·	·	·	·	·	·	·	·	·	·
CCC/C=N/NC(=O)C1COc2ccccc2O1 (stereo not given)	i	i	i	i	i	·	·	·	·	·	·	·	·	·	·
COc1ccc(CCNC(=O)c2cc3c(=O)n4cccc(C)c4nc3n(CCCN3CCOCC3)c2=N)cc1	i	i	i	i	i	·	·	·	·	·	·	·	·	·	·
O=C1c2ccccc2C(=O)c2c(Nc3ccc(CCO)cc3)ccc(O)c21	i	i	i	i	-5.2*	·	·	·	·	i	i	-9.0%*	42%*	i	i
Cc1ccc(-n2ncc(C(=O)N3CCN(C(=O)c4ccco4)CC3)c2C2CCN(C(=O)OC(C)(C)C)CC2)cc1C	i	i	i	i	-5.6*	·	·	·	·	i	i	i	i	i	·
CC(=O)[C@H]1[C@@H]2C(=O)N(c3cccc(Cl)c3)C(=O)[C@@H]2[C@H]2c3ccccc3C=CN21	i	i	i	i	i	·	·	·	·	·	·	·	·	·	·
CCOC(=O)c1ccccc1NC(=O)c1c(F)c(F)c(F)c(F)c1F	i	i	i	i	-6.2*	·	·	·	·	i	i	i	i	i	i
c1csc(-c2nn3c(C4COc5ccccc5O4)nnc3s2)c1 (stereo not given)	i	i	i	i	-12*	·	·	·	·	i	i	i	i	i	i
N#Cc1c(Cl)nsc1NC(=O)c1ccccc1	i	i	i	i	-5.3*	·	·	·	·	256%*	i	101%*	80%*	71%*	·
O=C(CN1CCN(C(c2ccccc2)c2ccccc2)CC1)NCc1ccccc1	i	i	i	i	-5.5*	·	·	·	·	i	i	i	i	i	i
COc1cccc(C(=O)Nc2cc([N+](=O)[O-])ccc2N2CCN(C)CC2)c1	i	i	i	i	-11*	·	·	·	·	-372%*	i	-61%*	56%*	50%*	i
Cn1c(-c2ccc3c(c2)OCO3)cnc1NCc1ccccc1Cl	i	i	i	i	-5.3*	·	·	·	·	i	i	i	68%*	i	i
CCOC(=O)N1CCN(C(=O)CNS(=O)(=O)c2c(C)cc(C)cc2C)CC1	i	i	i	i	i	·	·	·	·	·	·	·	·	·	·
CCN(CC)CCCN(C(=O)c1ccco1)c1nc(-c2ccc(Cl)cc2)cs1	i	i	i	i	-7.5*	26%*	-13%*	i	-154%*	·	·	·	·	60%*	i
c1ccc(-c2csc3ncnc(N4CCc5ccccc5C4)c23)cc1	i	i	i	i	i	·	·	·	·	·	·	·	·	·	·
CCOC(=O)C1=C(C)N=c2s/c(=C/c3ccc(OCC(=O)O)cc3)c(=O)n2C1c1ccc(OC)cc1OC (stereo not given)	i	i	16*	i	i	·	·	·	·	+	i	62%*	i	i	132%*

Source: PubChem
